For 18 compounds, IC50, Ratio IC50 and Activity results are on record in ChEMBL document CHEMBL1212913, “Quinazolin-4-one derivatives: A novel class of noncompetitive NR2C/D subunit-selective N-methyl-D-aspartate receptor antagonists” (J Med Chem, 2010).

Calls of active or inactive are those of the source. The rule behind the calls is not given here.

For assay [1], the target named is Glutamate NMDA receptor; Grin1/Grin2a (Rattus norvegicus, UniProt P35439+Q00959). In words: Antagonist activity at rat recombinant NR1-NR2A receptor expressed in Xenopus oocytes at holding potential of -40mV by two-electrode voltage-clamp electrophysiology. It counts as functional, cell-based, Oocyte. Conditions: read-out: IC50. In a few lines:
(§1)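 Oocytes expressing rat NR1-1a with NR2A, NR2B, NR2C or NR2D, clamped at −40 mV in Ba2+/HEPES recording solution pH 7.4, 23°C. Current evoked by 100 μM glutamate plus 30 μM glycine. Final DMSO 0.05-0.5%, 5-7 inhibitor concentrations, ≥4 oocytes each. IC50 from Hill fit of normalized mean composite data. […] Some NR2A oocytes given BAPTA-AM or K-BAPTA.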

The species named for assay [2] is Rattus norvegicus. In words: Selectivity ratio of IC50 for rat recombinant GLuR1 to IC50 for rat recombinant NR1-NR2D receptor. An outline of the steps:
(§2)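 Ratio of fitted IC50 values, either NR2A/NR2D or GluR1/NR2D, from two-electrode voltage-clamp Hill fits in oocytes. Where noted, calculated from IC50 values rounded to the nearest μM.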

Assay [3] deals with Glutamate NMDA receptor; Grin1/Grin2c (Rattus norvegicus, UniProt P35439+Q00961). In words: Antagonist activity at rat recombinant NR1-NR2C receptor expressed in Xenopus oocytes at holding potential of -40mV by two-electrode voltage-clamp electrophysiology. Type of assay: functional, cell-based, Oocyte. An outline of the steps: as §1
Glutamate NMDA receptor; Grin1/Grin2c, sequence (Q00961 whole entry, other chains not shown): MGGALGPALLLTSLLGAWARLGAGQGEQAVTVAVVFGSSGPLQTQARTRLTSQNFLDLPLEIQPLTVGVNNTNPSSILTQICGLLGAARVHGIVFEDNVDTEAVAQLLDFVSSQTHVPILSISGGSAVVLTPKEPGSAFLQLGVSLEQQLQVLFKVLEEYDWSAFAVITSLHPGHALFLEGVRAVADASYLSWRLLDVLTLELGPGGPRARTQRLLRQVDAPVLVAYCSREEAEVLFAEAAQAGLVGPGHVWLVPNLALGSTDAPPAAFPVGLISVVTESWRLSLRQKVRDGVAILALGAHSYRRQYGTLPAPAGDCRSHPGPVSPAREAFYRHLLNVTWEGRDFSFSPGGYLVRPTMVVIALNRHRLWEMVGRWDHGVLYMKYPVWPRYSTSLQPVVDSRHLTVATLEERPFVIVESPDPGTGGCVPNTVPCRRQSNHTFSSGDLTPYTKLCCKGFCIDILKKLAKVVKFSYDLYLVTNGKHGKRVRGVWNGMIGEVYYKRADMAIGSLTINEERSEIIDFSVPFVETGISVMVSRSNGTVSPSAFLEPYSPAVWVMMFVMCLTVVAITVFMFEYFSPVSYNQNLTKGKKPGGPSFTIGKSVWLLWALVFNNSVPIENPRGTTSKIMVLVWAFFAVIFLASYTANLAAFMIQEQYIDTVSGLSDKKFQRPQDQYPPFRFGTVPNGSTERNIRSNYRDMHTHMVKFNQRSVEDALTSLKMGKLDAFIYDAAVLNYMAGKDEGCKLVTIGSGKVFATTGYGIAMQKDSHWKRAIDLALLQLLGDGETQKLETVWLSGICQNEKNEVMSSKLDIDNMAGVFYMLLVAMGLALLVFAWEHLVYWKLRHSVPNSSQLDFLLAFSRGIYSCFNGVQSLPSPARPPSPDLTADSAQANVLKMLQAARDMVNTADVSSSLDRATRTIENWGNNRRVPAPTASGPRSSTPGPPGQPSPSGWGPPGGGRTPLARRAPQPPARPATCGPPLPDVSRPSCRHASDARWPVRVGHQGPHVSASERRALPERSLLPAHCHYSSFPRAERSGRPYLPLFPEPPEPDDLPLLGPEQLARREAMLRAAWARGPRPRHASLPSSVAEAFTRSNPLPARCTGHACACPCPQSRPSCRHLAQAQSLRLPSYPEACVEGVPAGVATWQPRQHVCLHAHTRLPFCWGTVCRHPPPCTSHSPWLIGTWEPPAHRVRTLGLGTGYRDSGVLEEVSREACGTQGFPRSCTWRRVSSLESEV
Assay [4] has as its target Ionotropic glutamate receptor NMDA 1/2D (Rattus norvegicus, UniProt P35439+Q62645). In words: Antagonist activity at rat recombinant NR1-NR2D receptor expressed in Xenopus oocytes at holding potential of -40mV by two-electrode voltage-clamp electrophysiology. It counts as functional, cell-based, Oocyte. An outline of the steps:
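Oocytes expressing rat NR1-1a with NR2A, NR2B, NR2C or NR2D, clamped at −40 mV in Ba2+/HEPES recording solution pH 7.4, 23°C. Current evoked by 100 μM glutamate plus 30 μM glycine. Final DMSO 0.05-0.5%, 5-7 inhibitor concentrations, ≥4 oocytes each. IC50 from Hill fit of normalized mean composite data. Some NR2A oocytes given BAPTA-AM or K-BAPTA.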
Background: In two-electrode clamp one electrode senses voltage and the other passes current.

In assay [5] the target is Glutamate receptor 1 (Rattus norvegicus, UniProt P19490). In words: Antagonist activity at rat recombinant GLuR1 expressed in Xenopus oocytes assessed as inhibition of glutamate-induced current by two-electrode voltage-clamp electrophysiology. It counts as functional, cell-based, Oocyte. In a few lines:
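Two-electrode voltage clamp at −40 mV on Xenopus oocytes expressing rat GluR1, perfused with 90 NaCl, 1.0 KCl, 0.5 BaCl2, 0.005 EDTA, 10 HEPES (mM), pH 7.4, 23°C; activated by 100 μM glutamate. From 20 mM DMSO stocks, 5-7 concentrations, ≥4 oocytes each. Hill fit to mean composite curves normalized to control, minimum usually fixed at 0. Response >75% at 100 μM reported as >300 μM.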

Assay [6] has as its target Glutamate receptor ionotropic, kainate 2 (Rattus norvegicus, UniProt P42260). In words: Antagonist activity at rat recombinant GLuR6 expressed in Xenopus oocytes assessed as inhibition of glutamate-induced current by two-electrode voltage-clamp electrophysiology. It counts as functional, cell-based. Conditions: oocyte. In a few lines: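 Rat GluR6 expressed in Xenopus oocytes, pretreated with 10 μM concanavalin A for 10 min, then activated by 100 μM glutamate. Cells were held at −40 mV in 90 mM NaCl, 1.0 KCl, 0.5 BaCl2, 0.005 EDTA and 10 HEPES, pH 7.4, at 23°C. Compounds were diluted from 20 mM DMSO stocks, final DMSO 0.05-0.5%. Concentration-effect curves were recorded.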

For assay [7], the target named is Glutamate NMDA receptor; Grin1/Grin2b (Rattus norvegicus, UniProt P35439+Q00960). In words: Antagonist activity at rat recombinant NR1-NR2B receptor expressed in Xenopus oocytes at holding potential of -40mV by two-electrode voltage-clamp electrophysiology. Type of assay: functional, cell-based, Oocyte. Conditions: read-out: IC50. In a few lines:
as §1

Assay [8] is filed under the species Rattus norvegicus. In words: Selectivity ratio of IC50 for rat recombinant NR1-NR2A receptor to IC50 for rat recombinant NR1-NR2D receptor. An outline of the steps: as §2
The target in assay [9] is T1, Ionotropic glutamate receptor NMDA 1/2D (Rattus norvegicus) (UniProt P35439+Q62645). In words: Antagonist activity at rat recombinant NR1-NR2D receptor expressed in Xenopus oocytes at 10 uM at holding potential of -40mV by two-electrode voltage-clamp electrophysiology. It counts as functional, cell-based. Conditions: Oocyte.
Assay [10] concerns the target T1, Ionotropic glutamate receptor NMDA 1/2D (Rattus norvegicus). In words: Antagonist activity at rat recombinant NR1-NR2D receptor expressed in Xenopus oocytes at 10 uM at holding potential of +40mV by two-electrode voltage-clamp electrophysiology. Type of assay: functional, cell-based. The conditions noted are these: Oocyte.
Assay [11] shares this target. In words: Antagonist activity at rat recombinant NR1-NR2D receptor expressed in Xenopus oocytes at 30 uM at holding potential of -40mV by two-electrode voltage-clamp electrophysiology in presence of up to 1000/300 uM of glutamate/glycine. It counts as functional, cell-based. Conditions: Oocyte. In a few lines: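 NR1/NR2D oocytes held at −40 mV. Inhibition by 30 μM compound was compared with glutamate/glycine at 100/30 μM and raised to 1000/300 μM, to test whether higher agonist surmounts block. n=4.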

Glutamate receptor ionotropic, kainate 2, sequence (P42260 whole entry): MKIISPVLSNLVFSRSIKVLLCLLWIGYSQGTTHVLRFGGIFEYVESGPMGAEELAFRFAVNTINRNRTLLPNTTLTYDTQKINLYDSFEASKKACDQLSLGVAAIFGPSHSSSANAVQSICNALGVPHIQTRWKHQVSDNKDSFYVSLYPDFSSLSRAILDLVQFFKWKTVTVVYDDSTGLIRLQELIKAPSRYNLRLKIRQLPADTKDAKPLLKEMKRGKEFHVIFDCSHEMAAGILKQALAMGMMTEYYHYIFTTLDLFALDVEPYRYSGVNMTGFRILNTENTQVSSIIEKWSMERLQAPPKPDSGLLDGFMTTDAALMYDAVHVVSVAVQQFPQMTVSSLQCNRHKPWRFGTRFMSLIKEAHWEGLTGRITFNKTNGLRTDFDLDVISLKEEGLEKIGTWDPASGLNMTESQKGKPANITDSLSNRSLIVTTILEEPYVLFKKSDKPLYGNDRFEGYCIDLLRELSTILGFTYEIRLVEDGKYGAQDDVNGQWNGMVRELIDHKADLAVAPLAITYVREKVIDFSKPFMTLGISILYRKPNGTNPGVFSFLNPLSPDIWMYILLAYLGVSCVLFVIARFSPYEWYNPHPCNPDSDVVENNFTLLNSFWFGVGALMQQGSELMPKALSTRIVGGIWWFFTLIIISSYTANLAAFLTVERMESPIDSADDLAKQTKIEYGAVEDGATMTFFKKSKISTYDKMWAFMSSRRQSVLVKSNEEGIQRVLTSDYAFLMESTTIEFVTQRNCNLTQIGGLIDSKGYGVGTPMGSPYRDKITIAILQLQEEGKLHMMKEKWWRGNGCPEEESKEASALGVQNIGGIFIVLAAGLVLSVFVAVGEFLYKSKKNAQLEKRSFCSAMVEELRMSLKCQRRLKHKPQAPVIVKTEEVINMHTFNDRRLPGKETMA
Glutamate receptor 1, sequence (P19490 whole entry, the tested form may be a part): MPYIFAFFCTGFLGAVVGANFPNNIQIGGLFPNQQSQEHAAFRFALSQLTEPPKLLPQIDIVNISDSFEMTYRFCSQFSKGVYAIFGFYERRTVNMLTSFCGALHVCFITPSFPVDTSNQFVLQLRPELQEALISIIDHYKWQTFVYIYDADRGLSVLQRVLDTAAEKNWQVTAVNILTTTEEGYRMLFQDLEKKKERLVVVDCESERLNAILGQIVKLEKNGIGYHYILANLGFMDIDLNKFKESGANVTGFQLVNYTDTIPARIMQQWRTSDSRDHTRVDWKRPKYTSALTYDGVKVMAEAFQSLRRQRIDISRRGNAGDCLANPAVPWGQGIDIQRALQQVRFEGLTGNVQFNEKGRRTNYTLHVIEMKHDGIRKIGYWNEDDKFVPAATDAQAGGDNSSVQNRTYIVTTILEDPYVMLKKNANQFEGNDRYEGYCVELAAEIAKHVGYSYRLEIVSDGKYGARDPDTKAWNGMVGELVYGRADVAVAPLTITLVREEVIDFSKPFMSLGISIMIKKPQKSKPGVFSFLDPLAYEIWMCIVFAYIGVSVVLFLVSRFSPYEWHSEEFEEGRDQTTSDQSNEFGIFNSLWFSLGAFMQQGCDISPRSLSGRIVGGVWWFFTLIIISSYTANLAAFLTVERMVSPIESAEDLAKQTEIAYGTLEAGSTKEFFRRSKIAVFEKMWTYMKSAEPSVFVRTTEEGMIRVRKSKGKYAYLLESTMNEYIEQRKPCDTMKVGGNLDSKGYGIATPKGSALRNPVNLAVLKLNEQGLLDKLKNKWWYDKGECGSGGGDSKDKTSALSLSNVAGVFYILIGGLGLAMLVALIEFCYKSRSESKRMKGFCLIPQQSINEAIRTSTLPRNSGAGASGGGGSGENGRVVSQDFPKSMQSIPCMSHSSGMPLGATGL
Glutamate NMDA receptor; Grin1/Grin2a, sequence (Q00959 whole entry, other chains not shown): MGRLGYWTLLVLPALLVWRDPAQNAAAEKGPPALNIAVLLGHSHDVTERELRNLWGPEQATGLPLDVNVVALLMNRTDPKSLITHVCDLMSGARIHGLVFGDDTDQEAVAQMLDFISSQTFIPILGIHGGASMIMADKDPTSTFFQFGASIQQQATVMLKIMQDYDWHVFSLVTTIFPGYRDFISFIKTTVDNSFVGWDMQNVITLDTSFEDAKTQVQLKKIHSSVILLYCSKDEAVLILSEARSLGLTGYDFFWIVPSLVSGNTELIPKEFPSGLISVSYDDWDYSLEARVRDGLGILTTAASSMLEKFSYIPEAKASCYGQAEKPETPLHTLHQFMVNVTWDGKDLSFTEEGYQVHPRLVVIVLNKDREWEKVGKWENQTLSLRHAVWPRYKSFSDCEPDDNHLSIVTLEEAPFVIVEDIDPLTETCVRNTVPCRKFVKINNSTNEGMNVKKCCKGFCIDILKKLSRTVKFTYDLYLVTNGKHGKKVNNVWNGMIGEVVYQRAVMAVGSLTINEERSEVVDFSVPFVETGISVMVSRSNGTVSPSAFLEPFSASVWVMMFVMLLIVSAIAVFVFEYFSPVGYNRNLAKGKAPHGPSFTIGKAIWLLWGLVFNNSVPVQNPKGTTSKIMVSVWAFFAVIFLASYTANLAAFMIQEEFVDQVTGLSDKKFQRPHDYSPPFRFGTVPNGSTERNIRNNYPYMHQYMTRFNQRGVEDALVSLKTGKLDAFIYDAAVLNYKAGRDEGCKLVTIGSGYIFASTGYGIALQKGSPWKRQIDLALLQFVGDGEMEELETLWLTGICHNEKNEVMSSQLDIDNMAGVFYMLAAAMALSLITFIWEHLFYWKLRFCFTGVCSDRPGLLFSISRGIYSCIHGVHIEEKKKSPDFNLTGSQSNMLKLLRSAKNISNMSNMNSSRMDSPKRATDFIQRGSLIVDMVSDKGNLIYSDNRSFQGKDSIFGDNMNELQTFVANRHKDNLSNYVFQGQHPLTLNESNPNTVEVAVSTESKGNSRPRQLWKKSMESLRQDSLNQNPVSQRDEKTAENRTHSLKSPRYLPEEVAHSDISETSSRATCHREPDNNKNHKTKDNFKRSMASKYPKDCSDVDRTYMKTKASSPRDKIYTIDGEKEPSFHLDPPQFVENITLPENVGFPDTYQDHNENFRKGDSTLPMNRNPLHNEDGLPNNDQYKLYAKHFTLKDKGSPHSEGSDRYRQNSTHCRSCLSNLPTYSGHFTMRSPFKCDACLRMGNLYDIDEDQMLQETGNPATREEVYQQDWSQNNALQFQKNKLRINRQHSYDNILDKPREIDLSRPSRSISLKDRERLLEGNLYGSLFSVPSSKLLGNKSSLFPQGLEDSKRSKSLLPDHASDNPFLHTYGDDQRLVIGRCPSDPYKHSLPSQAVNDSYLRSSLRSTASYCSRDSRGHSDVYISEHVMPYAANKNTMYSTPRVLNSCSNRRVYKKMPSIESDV

As to `COc1cccc(-n2c(/C=C/c3ccc([N+](=O)[O-])cc3)nc3ccccc3c2=O)c1`, the IC50 in assay [1] is over 300 µM; in [3], over 300 µM; in assay [4] it was over 300 µM; in assay [5], over 300 µM; in assay [6], “Not Active”. Further, the Ratio IC50 in [2] came to 1.
For `O=C(O)c1cccc(-n2c(/C=C/c3cccc([N+](=O)[O-])c3)nc3ccccc3c2=O)c1`, the IC50 in assay [1] was 100 µM; in [7], 69 µM; in assay [3] it was 19 µM; in assay [4] it was 15 µM; in [5], 32 µM; in assay [6] it was “Not Active”.
Turning to `COc1cccc(-n2c(/C=C/c3cccc([N+](=O)[O-])c3)nc3ccccc3c2=O)c1`, the IC50 in assay [1] is over 300 µM; in [7], 262 µM; in assay [3], 205 µM; in [4] it was 186 µM; in [5], over 300 µM; in assay [6], “Not Active”. Moreover, the Ratio IC50 in assay [2] and in [8] was 2 in each case.
Take `COc1ccc(-n2c(/C=C/c3cccc([N+](=O)[O-])c3)nc3ccccc3c2=O)cc1`: the IC50 in assay [1] is over 300 µM; in assay [7], over 300 µM; in assay [3], 152 µM; in assay [4] it was 168 µM; in assay [5], 178 µM; in [6], “Not Active”.
For the compound `COc1ccc(-n2c(/C=C/c3ccc([N+](=O)[O-])cc3)nc3ccccc3c2=O)cc1`, the IC50 in assay [1] is over 300 µM; in assay [7], 98 µM; in [3] it was 181 µM; in assay [4], 221 µM; in assay [5], over 300 µM; in [6] it was “Not Active”.
For `O=C(O)c1ccccc1-n1c(/C=C/c2ccc([N+](=O)[O-])cc2)nc2ccccc2c1=O`, the IC50 in assay [1] is over 300 µM; in assay [7] it was 197 µM; in assay [3], over 300 µM; in assay [4], 278 µM; in [5] it was over 300 µM; in assay [6], “Not Active”.
For the compound `O=C(O)c1ccc(-n2c(/C=C/c3ccccc3[N+](=O)[O-])nc3ccccc3c2=O)cc1`, the IC50 in assay [1] was 11 µM; in assay [7], 17 µM; in [3], 8 µM; in assay [6] it was “Not Active”.
In the case of `COc1cccc(-n2c(/C=C/c3ccccc3[N+](=O)[O-])nc3ccccc3c2=O)c1`, the IC50 is over 300 µM in assay [1]; over 300 µM in assay [3]; over 300 µM in assay [4]; over 300 µM in assay [5]; “Not Active” in assay [6]. Further, the Ratio IC50 in assay [2] came to 1.
Regarding `O=C(O)c1ccc(-n2c(/C=C/c3cccc([N+](=O)[O-])c3)nc3ccccc3c2=O)cc1`, the IC50 in assay [1] is 21 µM; in [7] it was 30 µM; in assay [3], 12 µM; in assay [4] it was 9 µM; in assay [5], 32 µM; in assay [6], “Not Active”. The outcome in assay [9], in assay [10] and in assay [11] was Active.
As to `COc1ccccc1-n1c(/C=C/c2ccccc2[N+](=O)[O-])nc2ccccc2c1=O`, the IC50 was 4 µM in [1]; 7 µM in assay [7]; 4 µM in assay [3]; 5 µM in assay [4]; 14 µM in [5]; “Not Active” in [6].
For the compound `COc1ccccc1-n1c(/C=C/c2cccc([N+](=O)[O-])c2)nc2ccccc2c1=O`, the IC50 is over 300 µM in assay [1]; over 300 µM in [3]; over 300 µM in assay [4]; over 300 µM in assay [5]; “Not Active” in assay [6]. Further, the Ratio IC50 in assay [2] was 1.
In the case of `O=C(O)c1ccccc1-n1c(/C=C/c2cccc([N+](=O)[O-])c2)nc2ccccc2c1=O`, the IC50 in assay [1] is over 300 µM; in [7], 235 µM; in [3] it was 258 µM; in assay [4], 148 µM; in assay [5], over 300 µM; in assay [6], “Not Active”.
Turning to `O=C(O)c1ccc(-n2c(/C=C/c3ccc([N+](=O)[O-])cc3)nc3ccccc3c2=O)cc1`, the IC50 in [1] is 64 µM; in assay [7], 93 µM; in [3], 15 µM; in assay [4], 15 µM; in assay [5], over 300 µM; in assay [6], “Not Active”.
In the case of `O=C(O)c1cccc(-n2c(/C=C/c3ccccc3[N+](=O)[O-])nc3ccccc3c2=O)c1`, the IC50 in assay [1] was 17 µM; in [7], 20 µM; in [3] it was 8 µM; in [4], 7 µM; in assay [5], 5 µM; in assay [6], “Not Active”.
For `COc1ccc(-n2c(/C=C/c3ccccc3[N+](=O)[O-])nc3ccccc3c2=O)cc1`, the IC50 in [1] is over 300 µM; in assay [3], 143 µM; in assay [4] it was 125 µM; in [5], 223 µM; in assay [6], “Not Active”.
In the case of `O=C(O)c1cccc(-n2c(/C=C/c3ccc([N+](=O)[O-])cc3)nc3ccccc3c2=O)c1`, the IC50 was 135 µM in assay [1]; 177 µM in [7]; 33 µM in assay [3]; 27 µM in assay [4]; over 300 µM in assay [5]; “Not Active” in assay [6].
For `O=C(O)c1ccc(-n2c(/C=C/c3cccc([N+](=O)[O-])c3)nc3cc4ccccc4cc3c2=O)cc1`, the IC50 in assay [1] is 11 µM; in [7], 5 µM; in [3], 2 µM; in assay [4], 2 µM; in assay [5], 4 µM. Also, the results for the Ratio IC50 in assay [2] and in assay [8] were 2 and 6, respectively.
Turning to `COc1ccccc1-n1c(/C=C/c2ccc([N+](=O)[O-])cc2)nc2ccccc2c1=O`, the IC50 in assay [1] was over 300 µM; in [7], over 300 µM; in assay [3], over 300 µM; in assay [4], 290 µM; in [5] it was over 300 µM; in assay [6], “Not Active”. The Ratio IC50 in assay [2] is 1; in assay [8], over 1.

Broadly, the IC50 is the concentration at which inhibition is half-maximal.
